Measured values: paper PMC2812024 (Journal of medicinal chemistry, 2008)
Read-outs that look alike come from different tables or passages of the source. Where a SMILES comes first, the peptide text is derived from it. [ ]: non-standard residue; d: D form. The star is where a group is joined. Dmt = Cc1cc(O)cc(C)c1C[C@H](N)C(=O)O; Tic = O=C(O)[C@@H]1Cc2ccccc2CN1; NHBn = c1ccc(CN*)cc1

How the values were obtained:
[1] = biological target: T1, μ-opioid receptor (Cavia porcellus, UniProt P97266); test: Electrically stimulated guinea-pig ileum; set-up: species or system guinea pigs
T1 sequence (P97266 whole entry, looked up): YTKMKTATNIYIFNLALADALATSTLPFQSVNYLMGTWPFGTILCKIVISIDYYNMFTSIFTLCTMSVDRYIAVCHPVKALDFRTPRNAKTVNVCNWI

[2] = test system: mice; test: Behavioural observation after icv injection; format: in vivo
[3] = Enzymatic degradation in brain homogenate; format: in vitro ADME; conditions: 2 h, preliminary
[4] = test system: mice; test: Hot-plate test after icv injection; format: in vivo, Swiss-Webster mice
Procedure, shortened: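 Male Swiss-Webster mice (20–25 g); test compound in saline, 5 μL icv at bregma (needle 2.3–3 mm deep), placement checked after sacrifice. Latency to jump, lick or shake hind paws on a 55 °C plate at 10 min post-injection, then every 10 min; baseline 5–10 sec, cutoff 30 sec.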

[5] = Enzymatic degradation in plasma; format: in vitro ADME; conditions: 4 h, preliminary
[6] = test system: mice; test: Tail-flick test after icv injection; format: in vivo, Swiss-Webster mice
Procedure, shortened: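 Radiant heat on the dorsal tail surface of male Swiss-Webster mice (20–25 g), with latency to tail removal timed. Baseline 2–3 sec, cutoff 8 sec. Readings start 10 min after icv test compound (5 μL saline at bregma) and repeat every 10 min.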

[7] = biological target: T2, δ-opioid receptor (Mus musculus, UniProt P32300); test: Electrically stimulated mouse vas deferens; conditions: MVD
T2 sequence (P32300 whole entry): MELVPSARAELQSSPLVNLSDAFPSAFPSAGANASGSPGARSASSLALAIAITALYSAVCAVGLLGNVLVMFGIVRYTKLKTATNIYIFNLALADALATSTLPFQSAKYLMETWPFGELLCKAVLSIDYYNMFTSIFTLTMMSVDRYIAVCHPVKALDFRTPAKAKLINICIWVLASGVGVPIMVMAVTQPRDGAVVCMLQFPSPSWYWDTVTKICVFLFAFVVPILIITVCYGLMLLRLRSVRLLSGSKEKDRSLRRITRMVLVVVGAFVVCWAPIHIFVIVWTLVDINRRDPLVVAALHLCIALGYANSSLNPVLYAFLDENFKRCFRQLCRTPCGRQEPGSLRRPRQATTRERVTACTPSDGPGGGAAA

[8] = biological target: T2, δ-opioid receptor; conditions: ref Balboni et al.[5], cited from earlier work
[9] = biological target: T1, μ-opioid receptor; conditions: read-out: GPI IC50; μ agonism; ref Balboni et al.[5]; cited from earlier work
[10] = biological target: μ-opioid receptors (Rattus norvegicus, UniProt P33535); conditions: read-out: Receptor affinity Ki^μ; reference compounds; ref Balboni et al.[5]; cited from earlier work
Chain of μ-opioid receptors (P33535 whole entry): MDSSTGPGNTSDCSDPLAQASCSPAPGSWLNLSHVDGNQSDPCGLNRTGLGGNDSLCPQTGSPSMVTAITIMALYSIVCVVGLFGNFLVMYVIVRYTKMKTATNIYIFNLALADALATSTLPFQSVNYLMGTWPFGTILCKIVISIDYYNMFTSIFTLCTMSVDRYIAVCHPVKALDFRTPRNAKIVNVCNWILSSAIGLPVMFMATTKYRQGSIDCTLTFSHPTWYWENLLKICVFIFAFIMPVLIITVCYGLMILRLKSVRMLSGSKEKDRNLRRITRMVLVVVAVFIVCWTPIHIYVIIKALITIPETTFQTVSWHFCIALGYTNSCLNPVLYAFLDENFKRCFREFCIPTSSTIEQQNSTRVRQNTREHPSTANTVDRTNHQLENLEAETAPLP

[11] = biological target: δ-opioid receptors (Rattus norvegicus, UniProt P33533); conditions: ref Balboni et al.[5], cited from earlier work; for Ki: read-out: Receptor affinity Ki^δ, reference compounds
Chain of δ-opioid receptors (P33533 whole entry): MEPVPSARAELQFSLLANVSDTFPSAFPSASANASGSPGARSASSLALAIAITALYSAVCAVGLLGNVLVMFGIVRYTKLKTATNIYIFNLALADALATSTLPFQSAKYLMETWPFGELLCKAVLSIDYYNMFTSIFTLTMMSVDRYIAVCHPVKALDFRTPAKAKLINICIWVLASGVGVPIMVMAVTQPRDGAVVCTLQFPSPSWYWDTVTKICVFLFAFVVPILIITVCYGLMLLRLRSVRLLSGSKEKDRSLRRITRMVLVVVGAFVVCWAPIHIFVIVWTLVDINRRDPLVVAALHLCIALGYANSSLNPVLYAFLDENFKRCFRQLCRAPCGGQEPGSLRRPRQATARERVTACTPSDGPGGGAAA

[12] = 10 μg/mouse icv, sc naltrindole 3 mg/kg, naloxone 10 mg/kg 20 min before

## Cc1cc(O)cc(C)c1C[C@H](N)C(=O)N1Cc2ccccc2C[C@H]1C(=O)N[C@@H](CC(=O)O)C(=O)N(C)c1ccccc1 [Compound 8, H-Dmt-Tic-Asp-N(Me)-Ph]
[1]
  IC50: > 10000 nM

## Cc1cc(O)cc(C)c1C[C@H](N)C(=O)N1Cc2ccccc2C[C@H]1C(=O)N[C@H](CC(=O)O)C(=O)N(C)c1ccccc1 [Compound 9, H-Dmt-Tic-D-Asp-N(Me)-Ph]
[1]
  IC50: > 10000 nM

## Cc1cc(O)cc(C)c1C[C@H](N)C(=O)N1Cc2ccccc2C[C@H]1C(=O)N[C@@H](CC(=O)O)c1nc2ccccc2n1C [Compound 10, H-Dmt-Tic-NH-(S)CH(CH2-COOH)-Bid(N^1-Me)]
[1]; GPI
  μ agonism relative to 4: 1.7 fold
[2]; highest doses
  Convulsions: convulsions
[2]; same dose
  Behavioural effects in mice: sedated, quiet, easily handled, and moving slowly if at all
[3]
  Stability to enzymic degradation: fully stable
[4]; [12]
  Reversal of analgesia by naltrindole and naloxone, hot-plate test: not in the hot-plate test
[4]; icv injection, mice, Figure 1
  Analgesic effect, hot-plate test: dose dependent analgesic effect
[5]
  Stability to enzymic degradation: fully stable
[6]; [12]
  Reversal of analgesia by naltrindole and naloxone, tail-flick test: reversed
[6]; icv injection, mice, Figure 1
  Analgesic effect, tail-flick test: dose dependent analgesic effect

## Cc1cc(O)cc(C)c1C[C@H](N)C(=O)N1Cc2ccccc2C[C@H]1C(=O)N[C@H](CC(=O)O)c1nc2ccccc2n1C [Compound 11, H-Dmt-Tic-NH-(R)CH(CH2-COOH)-Bid(N^1-Me)]
[1]
  IC50: > 10000 nM

## Cc1cc(O)cc(C)c1C[C@H](N)C(=O)N1Cc2ccccc2C[C@H]1C(=O)N[C@@H](CC(=O)O)C(=O)NCc1ccccc1 [Compound 13, H-Dmt-Tic-Asp-NH-Bzl] (H-[Dmt]-[Tic]-Asp-NHBn)
[7]
  δ antagonist activity, lower than 2: 5 fold

## H-Dmt-Tic-Gly-NH-Bzl [Compound 2]
[8]; δ antagonism
  MVD pA2: 9.25
[9]
  IC50: 2.69 nM
[10]
  Ki: 0.16 nM
[11]
  Ki: 0.031 nM
  Selectivity Ki^μ/Ki^δ: 5

## H-Dmt-Tic-Gly-NH-Ph [Compound 1]
[8]; read-out: MVD IC50, δ agonism
  IC50: 3.02 nM
[9]
  IC50: 2.57 nM
[10]
  Ki: 0.16 nM
[11]
  Ki: 0.042 nM
  Selectivity Ki^μ/Ki^δ: 4
